Measurements reported in ChEMBL document CHEMBL1155292, “Synthesis, analgesic and anti-inflammatory activities evaluation of some bi-, tri- and tetracyclic condensed pyrimidines” (Eur J Med Chem, 2009).

Columns and labels:
Assay type in all cases: functional
[1] = system: Rattus norvegicus; assay: Antiinflammatory activity in albino rat assessed as inhibition of carrageenan-induced paw edema at 0.029 mmol/kg, po after 3 hrs relative to control
Procedure, shortened: (§1)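 Adult albino rats of either sex, 120–150 g, six per group. Compounds at 0.029 mmol/kg suspended in saline with a few drops of Tween 80 and given by oral stomach tube. After 1 h, 0.1 ml of freshly prepared 1% carrageenan in saline injected subplantar into the right hind paw. Paw thickness measured at 1–4 h; % edema inhibition versus control; mean ± SEM; ANOVA.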

[2] = system: Rattus norvegicus; assay: Antiinflammatory activity in albino rat assessed as inhibition of carrageenan-induced paw edema at 0.029 mmol/kg, po after 2 hrs relative to control; procedure, shortened: as §1
[3] = system: Mus musculus; assay: Analgesic activity in albino mouse assessed as decrease in acetic acid-induced writhing at 10 mg/kg, po administered 1 hr prior to acetic acid challenge relative to control
Procedure, shortened: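 Albino mice of either sex, 18–22 g, six per group. Test agents suspended in saline with a few drops of Tween 80 and given by oral stomach tube; controls handled identically without drug. After 1 h, 0.3 ml of 1% acetic acid ip. Writhing contractions counted for 30 min, starting 5 min after injection. % protection versus control mean; mean ± SEM; one-way ANOVA with post hoc test.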

[4] = system: Rattus norvegicus; assay: Antiinflammatory activity in albino rat assessed as inhibition of carrageenan-induced paw edema at 0.029 mmol/kg, po after 1 hr relative to control; procedure, shortened: as §1
[5] = system: Rattus norvegicus; assay: Antiinflammatory activity in albino rat assessed as inhibition of carrageenan-induced paw edema at 0.029 mmol/kg, po after 4 hrs relative to control; procedure, shortened: as §1

**Q.** For `COc1ccc2c(c1)c(CC(=O)O)c(C)n2C(=O)c1ccc(Cl)cc1` [INDOMETHACIN], which inhibition in vivo at 29 µmol/kg [1] is on record?
**A.** The inhibition in vivo at 29 µmol/kg was 30.9%.

**Q.** And the inhibition in vivo at 29 µmol/kg [2]?
**A.** The inhibition in vivo at 29 µmol/kg was 35.5%.

**Q.** What about the inhibition in vivo at 10 mg/kg [3] of the same compound?
**A.** Its inhibition in vivo at 10 mg/kg is 71.6%.

**Q.** And the inhibition in vivo at 29 µmol/kg [4]?
**A.** Its inhibition in vivo at 29 µmol/kg is 47.2%.

**Q.** And the inhibition in vivo at 29 µmol/kg [5]?
**A.** Its inhibition in vivo at 29 µmol/kg is 27.3%.
